Results reported in ChEMBL document CHEMBL1155362, “Synthesis, characterization and derivatization of some novel types of mono- and bis-imidazolidineiminothiones and imidazolidineiminodithiones with antitumor, antiviral, antibacterial and antifungal activities--part I” (Eur J Med Chem, 2009).
Converted amounts (≈) assume the structure as drawn. The source made the active and inactive calls. The rule behind the calls is not given here.

How the values were obtained:
[1] = Antitumor activity against mouse EAC cells assessed as inhibition of cell viability at 100 ug/ml after 2 hrs by trypan blue exclusion assay; assay type: functional; conditions: Ehrlich
Outline: (§1)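 EAC cells aspirated from ascitic fluid of inoculated mice and diluted in saline; 0.1 mL cell suspension, 0.8 mL RPMI 1640 and 0.1 mL compound (25, 50 or 100) incubated 2 h at 37 °C; non-viable cells counted by trypan blue exclusion; % non-viable = dead/total × 100.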

[2] = Antitumor activity against mouse EAC cells assessed as inhibition of cell viability at 50 ug/ml after 2 hrs by trypan blue exclusion assay; assay type: functional; conditions: Ehrlich; outline: as §1
[3] = Antitumor activity against mouse EAC cells assessed as inhibition of cell viability at 25 ug/ml after 2 hrs by trypan blue exclusion assay; assay type: functional; conditions: Ehrlich; outline: as §1
[4] = test system: U-251; test: Cytotoxicity against human U251 cells assessed as surviving fraction after 48 hrs by SRB assay; assay type: functional, cell-based
Outline: (§2)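 Cells seeded at 10⁴ cells/well and left 24 h to attach, then exposed to […] in triplicate wells per dose. Incubation 48 h, 37 °C, 5% CO₂. Cells fixed and stained with sulforhodamine B, excess dye removed with acetic acid, bound dye taken up in Tris EDTA and read on an ELISA reader. Surviving fraction plotted against concentration.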

[5] = test system: HepG2; test: Cytotoxicity against human HepG2 cells assessed as surviving fraction after 48 hrs by SRB assay; assay type: functional, cell-based; conditions: Homo sapiens, HepG2, 48 h; read-out: IC50; outline: as §2
[6] = test system: MCF7; test: Cytotoxicity against human MCF7 cells assessed as surviving fraction after 48 hrs by SRB assay; assay type: functional, cell-based; outline: as §2
[7] = test system: HeLa; test: Cytotoxicity against human HeLa cells assessed as surviving fraction after 48 hrs by SRB assay; assay type: functional, cell-based; outline: as §2
[8] = test system: HCT-116; test: Cytotoxicity against human HCT116 cells assessed as surviving fraction after 48 hrs by SRB assay; assay type: functional, cell-based; outline: as §2
[9] = test system: Bacillus subtilis; test: Antibacterial activity against Bacillus subtilis NCIB 3610 at 5 mg/ml by agar disk diffusion assay; assay type: functional; conditions: Bacillus subtilis, NCIB 3610; read-out: DIZ
[10] = test system: Candida albicans; test: Antifungal activity against Candida albicans IMRU 3669 at 5 mg/ml by agar disk diffusion assay; assay type: functional; conditions: Candida albicans, IMRU 3669; read-out: DIZ
Outline: (§3)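 Fungi maintained on Czapek's Dox agar; agar well diffusion with 1 cm wells and […] of each concentration (1, 2.5, 5 mg/mL) in DMF; inhibition zone diameter measured.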

[11] = test system: Candida albicans; test: Antifungal activity against Candida albicans IMRU 3669 at 2.5 mg/ml by agar disk diffusion assay; assay type: functional; conditions: read-out: DIZ; outline: as §3
[12] = test system: Pseudomonas aeruginosa; test: Antibacterial activity against Pseudomonas aeruginosa NCIB 9016 at 1 mg/ml by agar disk diffusion assay; assay type: functional; conditions: Pseudomonas aeruginosa, NCIB 9016; read-out: DIZ
[13] = test system: Pseudomonas aeruginosa; test: Antibacterial activity against Pseudomonas aeruginosa NCIB 9016 at 2.5 mg/ml by agar disk diffusion assay; assay type: functional; conditions: Pseudomonas aeruginosa, NCIB 9016; read-out: DIZ
[14] = test system: Pseudomonas aeruginosa; test: Antibacterial activity against Pseudomonas aeruginosa NCIB 9016 at 5 mg/ml by agar disk diffusion assay; assay type: functional; conditions: Pseudomonas aeruginosa, NCIB 9016; read-out: DIZ
[15] = test system: Bacillus subtilis; test: Antibacterial activity against Bacillus subtilis NCIB 3610 at 1 mg/ml by agar disk diffusion assay; assay type: functional; conditions: Bacillus subtilis, NCIB 3610; read-out: DIZ
[16] = test system: Bacillus subtilis; test: Antibacterial activity against Bacillus subtilis NCIB 3610 at 2.5 mg/ml by agar disk diffusion assay; assay type: functional; conditions: Bacillus subtilis, NCIB 3610; read-out: DIZ
[17] = test system: Candida albicans; test: Antifungal activity against Candida albicans IMRU 3669 at 1 mg/ml by agar disk diffusion assay; assay type: functional; conditions: read-out: DIZ; outline: as §3
[18] = test system: Bacillus subtilis; test: Antimicrobial activity against Bacillus subtilis NCTC 1040 by macrotube dilution assay; assay type: functional
[19] = test system: Staphylococcus aureus; test: Antimicrobial activity against Staphylococcus aureus NCTC 7447 by macrotube dilution assay; assay type: functional
[20] = test system: Klebsiella pneumoniae; test: Antimicrobial activity against Klebsiella pneumoniae NCIMB 9111 by macrotube dilution assay; assay type: functional
[21] = test system: Salmonella typhi; test: Antimicrobial activity against Salmonella typhi NCIMB 9331 by macrotube dilution assay; assay type: functional, Salmonella enterica subsp. enterica serovar Typhi; conditions: Salmonella enterica
[22] = test system: Candida albicans; test: Antifungal activity against Candida albicans IMRU 3669 by macrotube dilution assay; assay type: functional
Outline: (§4)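 Macrotube twofold dilution per NCCLS/CLSI guidelines for fungi; 2 mg compound in 2.0 mL DMF, serially diluted across 14 tubes of Czapek's Dox medium, with a control tube; inoculum added to halve the concentration; 30 °C for 72 h; MIC is the lowest concentration without visible growth.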

[23] = test system: Aspergillus niger; test: Antifungal activity against Aspergillus niger Ferm-BAM C-21 by macrotube dilution assay; assay type: functional; outline: as §4
[24] = test system: Aspergillus niger; test: Antifungal activity against Aspergillus niger Ferm-BAM C-21 at 5 mg/ml by agar disk diffusion assay; assay type: functional; conditions: read-out: DIZ; outline: as §3
[25] = test system: Aspergillus niger; test: Antifungal activity against Aspergillus niger Ferm-BAM C-21 at 2.5 mg/ml by agar disk diffusion assay; assay type: functional; conditions: read-out: DIZ; outline: as §3
[26] = test system: Aspergillus niger; test: Antifungal activity against Aspergillus niger IMI 31726 at 5 mg/ml by agar disk diffusion assay; assay type: functional; conditions: read-out: DIZ
[27] = test system: Hepatovirus A; test: Antiviral activity against Hepatitis A virus infected african green monkey Vero cells at 10^-4 dilution of 5 mg/ml by plaque formation assay; assay type: functional
Outline: (§5)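 Compound dilutions prepared from a 5 mg/mL DMSO stock, using the maximum non-toxic dilution for Vero cells over 3 days; 0.1 mL virus (10³) mixed with 0.1 mL compound for 1 h at room temperature; mixture inoculated onto washed Vero monolayers in 12-well plates and adsorbed at 37 °C; 2× MEM/agarose overlay applied; read-out % reduction in plaque count versus untreated virus control.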

[28] = test system: Human alphaherpesvirus 1; test: Antiviral activity against HSV1 infected african green monkey Vero cells at 10^-4 dilution of 5 mg/ml by plaque formation assay; assay type: functional; outline: as §5
[29] = test system: Coxsackievirus B4; test: Antiviral activity against Coxsackievirus B4 infected african green monkey Vero cells at 10^-4 dilution of 5 mg/ml by plaque formation assay; assay type: functional, organism-based; outline: as §5
[30] = test system: Escherichia coli; test: Antibacterial activity against Escherichia coli NCTC 10416 at 5 mg/ml by agar disk diffusion assay; assay type: functional; conditions: read-out: DIZ
[31] = test system: Salmonella typhi; test: Antibacterial activity against Salmonella typhi NCIMB 9331 at 5 mg/ml by agar disk diffusion assay; assay type: functional, Salmonella enterica subsp. enterica serovar Typhi; conditions: Salmonella enterica, read-out: DIZ
[32] = test system: Bacillus subtilis; test: Antibacterial activity against Bacillus subtilis NCTC 1040 at 5 mg/ml by agar disk diffusion assay; assay type: functional; conditions: read-out: DIZ
[33] = test system: Staphylococcus aureus; test: Antibacterial activity against Staphylococcus aureus NCTC 7447 at 5 mg/ml by agar disk diffusion assay; assay type: functional; conditions: read-out: DIZ
[34] = Homo sapiens, HeLa, 48 h, read-out: IC50

Structure (SMILES)	inhibition at 100 µg/mL [1]	inhibition at 50 µg/mL [2]	inhibition at 25 µg/mL [3]	IC50 [5]	zone of inhibition at 5000 µg/mL [9]	zone of inhibition at 5000 µg/mL [10]	zone of inhibition at 2500 µg/mL [11]	zone of inhibition at 1000 µg/mL [12]	zone of inhibition at 2500 µg/mL [13]	zone of inhibition at 5000 µg/mL [14]	zone of inhibition at 1000 µg/mL [15]	zone of inhibition at 2500 µg/mL [16]	zone of inhibition at 1000 µg/mL [17]	also measured
Cc1ccc(-n2c(=O)n(-c3ccc(Cl)cc3)c3nc4cc(C)ccc4nc32)cc1	90%	60%	35%	4.43 µg/mL (≈ 11.1 µM)	–	–	–	–	–	–	–	–	–	IC50 ([4]; u-251): Not Active; IC50 ([6]; mcf7): Not Active; IC50 [7, 34]: 8.32 µg/mL (≈ 20.8 µM); IC50 ([8]; hct-116): Not Active
NNc1nnc2c(n1)n(-c1ccc(Cl)cc1)c(=O)n2-c1ccc(Cl)cc1	100%	100%	95%	1.54 µg/mL (≈ 3.97 µM)	–	–	–	–	–	–	–	–	–	IC50 ([6]; mcf7): Not Active; IC50 ([7]; hela): Not Active; IC50 ([8]; hct-116): Not Active
N=C1C(=S)N(c2ccc(Cl)c(Cl)c2)C(=O)N1c1ccc(Oc2ccc(N3C(=N)C(=S)N(c4ccc(Cl)c(Cl)c4)C3=O)cc2)cc1	–	–	–	–	20 mm	18 mm	17 mm	15 mm	18 mm	20 mm	15 mm	19 mm	–	–
O=C1N(c2ccc(Cl)cc2)CC(=S)N1c1ccc(Cl)c(Cl)c1	–	–	–	–	20 mm	32 mm	–	29 mm	32 mm	37 mm	19 mm	20 mm	25 mm	MIC [18]: 1.95 µg/mL (≈ 5.25 µM); MIC [19]: 15.6 µg/mL (≈ 42 µM); MIC [20]: 3.9 µg/mL (≈ 10.5 µM); MIC [21]: 0.49 µg/mL (≈ 1.32 µM); MIC [22]: 0.97 µg/mL (≈ 2.61 µM); MIC [23]: 31.3 µg/mL (≈ 84.2 µM)
CC1OC(=N)C(=S)N1c1ccc(Cl)c(Cl)c1 (centres undefined)	–	–	–	–	33 mm	39 mm	33 mm	15 mm	29 mm	41 mm	20 mm	27 mm	21 mm	zone of inhibition at 5000 µg/mL [24]: 20 mm; zone of inhibition at 2500 µg/mL [25]: 11 mm
CCOc1ccc(N2C(=O)N(c3c(CC)cc(Cc4cc(CC)c(N5C(=N)C(=S)N(c6ccc(OCC)cc6)C5=O)c(CC)c4)cc3CC)C(=N)C2=S)cc1	90%	80%	60%	5.44 µg/mL (≈ 7.02 µM)	15 mm	15 mm	14 mm	–	13 mm	15 mm	13 mm	14 mm	12 mm	zone of inhibition at 5000 µg/mL [24]: 13 mm; IC50 ([4]; Homo sapiens, U-251, 48 h, read-out: IC50): 1.01 µg/mL (≈ 1.3 µM); IC50 ([6]; Homo sapiens, MCF7, 48 h, read-out: IC50): 2.15 µg/mL (≈ 2.77 µM); IC50 [7, 34]: 2.42 µg/mL (≈ 3.12 µM); IC50 ([8]; Homo sapiens, HCT-116, 48 h, read-out: IC50): 4.36 µg/mL (≈ 5.63 µM)
N=C1C(=S)N(c2ccc(I)cc2)C(=O)N1c1cc(Cl)c(Cl)cc1Cl	–	–	–	–	–	17 mm	–	–	–	–	–	–	–	zone of inhibition at 5000 µg/mL [26]: 20 mm; Activity [27]: 40%; Activity [28]: inactive; Activity [29]: inactive; zone of inhibition at 5000 µg/mL [30]: 16.5 mm; zone of inhibition at 5000 µg/mL [31]: 17 mm; zone of inhibition at 5000 µg/mL [32]: 17 mm; zone of inhibition at 5000 µg/mL [33]: 18 mm
